The source of these data is ChEMBL document CHEMBL1153507, “Synthesis, DNA intercalation and 3D QSAR analysis of cis-2,4,5-trisubstituted-1,3-dithiolanes as a novel class of antitumor agents” (2009).

The source made the active and inactive calls. No cut-off for these calls is given here.

The test system of assay [1] is CCRF S-180. The assay can be described thus: Antitumor activity against mouse S180 cells implanted in ICR mouse assessed as tumor weight at 44.64 umol/kg/day, ip administered for 7 consecutive days after 24 hrs of tumor implantation measured after 24 hrs post dose. Format: functional. In outline: (§1)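 Male ICR mice aged 10–12 weeks, housed at 21 °C on a natural light cycle, carried S180 tumors. 24 h after implantation they were randomized into groups of 10. Daily ip dosing in 0.2 ml normal saline for 7 days: test agents 44.64 µmol/kg/day, cytarabine 89.28 µmol/kg/day, saline as negative control. Mice were killed 24 h after the last dose and tumors weighed. Inhibition = (control − treated)/control tumor weight. Mean ± SD.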

In assay [2] the test system is Calf thymus DNA. The assay can be described thus: Binding affinity to calf thymus DNA by circular diachromic assay. Conditions: Bos taurus. Format: nucleic-acid assay.
For assay [3], the system named is Calf thymus DNA. Put plainly: Binding affinity to calf thymus DNA assessed as hyperchromic effect by UV-vis spectrophotometry. Conditions: Bos taurus.
Assay [4] concerns Calf thymus DNA. Put plainly: Binding affinity to calf thymus DNA by spectroscopy. It counts as nucleic-acid assay. The note with it: Bos taurus. In outline: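 UV-vis titration of calf thymus DNA (10 µM final) in PBS, pH 7.4. Compound from a 10 mM PBS stock was added in sequential aliquots to final 4–40 µM, and spectra were recorded after each addition. Compounds were transparent at 200–360 nm.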

Assay [5] relates to CCRF S-180. Put plainly: Antitumor activity against mouse S180 cells xenografted in ip dosed ICR mouse assessed as inhibition of tumor weight administered for 7 consecutive days after 24 of hrs tumor implantation measured after 24 hrs post dose. It counts as functional, organism-based. The essentials: as §1
Assay [6] concerns CCRF S-180. Put plainly: Antitumor activity against mouse S180 cells implanted in ICR mouse assessed as tumor weight at 89.28 umol/kg/day, ip administered for 7 consecutive days after 24 hrs of tumor implantation measured after 24 hrs post dose. Format: functional. In outline:
as §1

With `C[C@@H](O)[C@H](N)C(=O)OC[C@@H]1S[C@H](CC=O)S[C@@H]1COC(=O)[C@@H](N)[C@@H](C)O`, the Activity in the assay on CCRF S-180 [1] worked out at 1.087 g. Also, the outcome in the assay on Calf thymus DNA [2], with Calf thymus DNA [3] and with Calf thymus DNA [4] was Active.
For the compound `N[C@@H](Cc1c[nH]c2ccccc12)C(=O)OC[C@@H]1S[C@H](CC=O)S[C@@H]1COC(=O)[C@@H](N)Cc1c[nH]c2ccccc12`, the Activity in the assay on CCRF S-180 [1] amounted to 0.954 g. For the same compound, the outcome in the assay on Calf thymus DNA [2], in the assay with Calf thymus DNA [3] and in the assay on Calf thymus DNA [4] was Active.
With `CC(C)C[C@H](N)C(=O)OC[C@@H]1S[C@H](CC=O)S[C@@H]1COC(=O)[C@@H](N)CC(C)C`, in the assay on CCRF S-180 [1], the Activity is reported as 1.296 g. Also, the result with Calf thymus DNA [2], with Calf thymus DNA [3] and with Calf thymus DNA [4] was Active.
On to `NCC(=O)OC[C@@H]1S[C@H](CC=O)S[C@@H]1COC(=O)CN`, for which, in the assay with CCRF S-180 [1], the Activity worked out at 0.723 g. The outcome in the assay on Calf thymus DNA [2], in the assay with Calf thymus DNA [3] and in the assay on Calf thymus DNA [4] was Active. Also, the inhibition entry with CCRF S-180 [5] is “Dose-dependent effect”.
Regarding `NC(=O)C[C@H](N)C(=O)OC[C@@H]1S[C@H](CC=O)S[C@@H]1COC(=O)[C@@H](N)CC(N)=O`, the Activity in the assay on CCRF S-180 [1] was 0.855 g. In addition, the outcome in the assay with Calf thymus DNA [2], in the assay on Calf thymus DNA [3] and in the assay with Calf thymus DNA [4] was Active.
`CC[C@H](C)[C@H](N)C(=O)OC[C@@H]1S[C@H](CC=O)S[C@@H]1COC(=O)[C@@H](N)[C@@H](C)CC`: the Activity in the assay with CCRF S-180 [1] was 1.064 g. Besides, the outcome with Calf thymus DNA [2], in the assay with Calf thymus DNA [3] and in the assay with Calf thymus DNA [4] was Active.
As for `CSCC[C@H](N)C(=O)OC[C@@H]1S[C@H](CC=O)S[C@@H]1COC(=O)[C@@H](N)CCSC`, in the assay with CCRF S-180 [1], the Activity is reported as 1.139 g. Also, the result in the assay on Calf thymus DNA [2], in the assay on Calf thymus DNA [3] and in the assay on Calf thymus DNA [4] was Active.
In the case of `Nc1ccn([C@@H]2O[C@H](CO)[C@@H](O)[C@@H]2O)c(=O)n1` [CYTARABINE], the Activity with CCRF S-180 [6] came to 0.582 g.
For the compound `N=C(N)NCCC[C@H](N)C(=O)OC[C@@H]1S[C@H](CC=O)S[C@@H]1COC(=O)[C@@H](N)CCCNC(=N)N`, in the assay on CCRF S-180 [1], the Activity is 0.778 g. Further, the outcome in the assay on Calf thymus DNA [2], with Calf thymus DNA [3] and in the assay on Calf thymus DNA [4] was Active.
Take `NCCCC[C@H](N)C(=O)OC[C@@H]1S[C@H](CC=O)S[C@@H]1COC(=O)[C@@H](N)CCCCN`: the Activity with CCRF S-180 [1] amounted to 0.989 g. Further, the result in the assay with Calf thymus DNA [2], with Calf thymus DNA [3] and in the assay with Calf thymus DNA [4] was Active.
Take `N[C@@H](CCC(=O)O)C(=O)OC[C@@H]1S[C@H](CC=O)S[C@@H]1COC(=O)[C@@H](N)CCC(=O)O`: in the assay on CCRF S-180 [1], the Activity was determined as 1.051 g. Besides, the result in the assay on Calf thymus DNA [2], in the assay with Calf thymus DNA [3] and with Calf thymus DNA [4] was Active.
As for `N[C@@H](Cc1ccc(O)cc1)C(=O)OC[C@@H]1S[C@H](CC=O)S[C@@H]1COC(=O)[C@@H](N)Cc1ccc(O)cc1`, the Activity with CCRF S-180 [1] was 0.529 g. Further, the result in the assay with Calf thymus DNA [2], in the assay on Calf thymus DNA [3] and in the assay on Calf thymus DNA [4] was Active. Also, in the assay on CCRF S-180 [5], the inhibition result was “Dose-dependent effect”.
For `CC(C)[C@H](N)C(=O)OC[C@@H]1S[C@H](CC=O)S[C@@H]1COC(=O)[C@@H](N)C(C)C` (mixture of isomers), in the assay on CCRF S-180 [1], the Activity was 1.114 g. Further, the outcome with Calf thymus DNA [2], in the assay on Calf thymus DNA [3] and in the assay with Calf thymus DNA [4] was Active.
Turning to `N[C@@H](Cc1c[nH]cn1)C(=O)OC[C@@H]1S[C@H](CC=O)S[C@@H]1COC(=O)[C@@H](N)Cc1c[nH]cn1`, the Activity with CCRF S-180 [1] turned out to be 1.076 g. Further, the result in the assay with Calf thymus DNA [2], in the assay on Calf thymus DNA [3] and in the assay with Calf thymus DNA [4] was Active.
Turning to `O=CC[C@H]1S[C@@H](COC(=O)[C@@H]2CCCN2)[C@@H](COC(=O)[C@@H]2CCCN2)S1`, in the assay on CCRF S-180 [1], the Activity was 1.446 g. Besides, the outcome with Calf thymus DNA [2], in the assay on Calf thymus DNA [3] and in the assay with Calf thymus DNA [4] was Active.
Regarding `N[C@@H](Cc1ccccc1)C(=O)OC[C@@H]1S[C@H](CC=O)S[C@@H]1COC(=O)[C@@H](N)Cc1ccccc1`, in the assay with CCRF S-180 [1], the Activity worked out at 0.693 g. Further, the result in the assay on Calf thymus DNA [2], in the assay with Calf thymus DNA [3] and in the assay with Calf thymus DNA [4] was Active. Moreover, the inhibition entry in the assay with CCRF S-180 [5] is “Dose-dependent effect”.
Turning to `NC(=O)CC[C@H](N)C(=O)OC[C@@H]1S[C@H](CC=O)S[C@@H]1COC(=O)[C@@H](N)CCC(N)=O`, the Activity with CCRF S-180 [1] stood at 1.061 g. For the same compound, the result in the assay with Calf thymus DNA [2], with Calf thymus DNA [3] and in the assay with Calf thymus DNA [4] was Active.
For `C[C@H](N)C(=O)OC[C@@H]1S[C@H](CC=O)S[C@@H]1COC(=O)[C@H](C)N`, the Activity in the assay with CCRF S-180 [1] turned out to be 1.213 g. The outcome in the assay with Calf thymus DNA [2], in the assay with Calf thymus DNA [3] and in the assay with Calf thymus DNA [4] was Active.
For `N[C@@H](CO)C(=O)OC[C@@H]1S[C@H](CC=O)S[C@@H]1COC(=O)[C@@H](N)CO`, the Activity in the assay on CCRF S-180 [1] was 1.493 g. Further, the outcome with Calf thymus DNA [2], in the assay with Calf thymus DNA [3] and in the assay with Calf thymus DNA [4] was Active.
